Experimental data taken from article PMC8126997 (ACS chemical biology, 2021).

What was measured:
[1] = tested on: wild type (WT) HIV-1 protease; settings: cited from earlier work
[2] = tested on: HTLV-1 Gag cleavage in SP cells (chronically infected with HTLV-1); assay: SP cell protease inhibition treatment, Gag processing by anti-p24 immunoblot; assay type: cell-based; settings: 48 h; for Amount of full-length (FL) Gag and larger size cleavage intermediates (CI): SP cell lysates and supernatants, 50 µM or 100 µM; for FL Gag band percentage (mean ± SEM), cell lysate: SP cell lysate, DMSO 2.0 ± 1.0%; for FL Gag band percentage (mean ± SEM), cell lysate / FL Gag band percentage (mean ± SEM), viral particles produced from SP cells: n=3; for FL Gag band percentage (mean ± SEM), viral particles produced from SP cells: particles in cell culture supernatant
Procedure, shortened: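 SP cells kept in RPMI with 20% FC3 serum, 1% penicillin-streptomycin and human IL-2 (10 U/ml). Medium exchanged for medium containing 50 or 100 µM test compound, or 0.01% v/v DMSO control, for 48 h at 37 °C and 5% CO2. Supernatant was 0.22 µm-filtered and pelleted over an 8% Optiprep cushion, with pellet lysed in RIPA buffer. Lysates and pellets were immunoblotted with anti-p24. FL Gag was quantified as % of lane bands, reported as mean ± SEM (n=3), and compared with DMSO by one-tailed t-test.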

HTLV-1 protease = HTLV-1 protease (Human T-cell leukemia virus type I, UniProt Q82134, L40I); settings: relative to UM6

| Compound | Potency against wild type (WT) HIV-1 protease [1] | Amount of full-length (FL) Gag and larger size cleavage intermediates (CI) [2] | Fold better inhibition of HTLV-1 protease than UM6 (HTLV-1 protease) | FL Gag band percentage (mean ± SEM), cell lysate ([2]; 50 µM inhibitor) | FL Gag band percentage (mean ± SEM), cell lysate ([2]; 100 µM inhibitor) | FL Gag band percentage (mean ± SEM), viral particles produced from SP cells ([2]; 50 µM inhibitor) | FL Gag band percentage (mean ± SEM), viral particles produced from SP cells ([2]; 100 µM inhibitor) |
| --- | --- | --- | --- | --- | --- | --- | --- |
| CC(C)CN(C[C@@H](O)[C@H](Cc1ccccc1)NC(=O)O[C@H]1CO[C@H]2OCC[C@H]21)S(=O)(=O)c1ccc(N)cc1 [DRV, darunavir, reference compound] | low-picomolar | increased | – | – | – | – | – |
| CCOP(=O)(COc1ccc(C[C@H](NC(=O)O[C@H]2CO[C@H]3OCC[C@H]32)[C@H](O)CN(CC(CC)CC)S(=O)(=O)c2ccc(N)cc2)cc1)OCC [PU6] | – | increased | 4 fold | 32.4 ± 15.5% | 41.0 ± 13.7% | 5.8 ± 2.8% | 12.9 ± 3.1% |
